Sampled rows, rich in hits. Any-hit rate of the full collection: about 3.9%.
CHOP inh: inhibitors of CHOP promoter induction, primary screen, cell-based, unfolded protein response, luciferase reporter; inhibition, % at 10 µM; CHO-K1 CHOP-promoter luciferase, tunicamycin-induced, 15-18 h; hit rate 3.8% among 220,000;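 active = compounds that reduced the stress-induced luciferase reporter signal by more than about 70% of percent inhibition, limit read from the data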
Jurkat NFkB inh: inhibitors of induced NF-kB luciferase reporter, primary screen, TCR NF-kB activation inhibitor project, cell-based, luminescence, uHTS; Jurkat, PMA/ionomycin-induced NF-kB luciferase reporter; inhibition, % at 4 µM; hit rate 0.53% among 330,000; in the data active = inhibition above about 50%
XBP1 UPR activ: activators of adaptive XBP1 UPR arm, primary screen, cell-based, CHO-XBP1 luciferase reporter, luminescence, uHTS; hit rate 0.33% among 330,000; IRE1-XBP1 UPR activation; percent of tunicamycin response, DMSO as zero; activation, % at 20 µM;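 active = versus positive control, 20 µM dose yields 30% or more activation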
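assay system = CHO-XBP1 luciferase reporter cells | amount = 1000 cells/well | buffer or medium = F12 plus 10% FBS | compound dosing = single point, 20 µM final compound, 1% DMSO | incubation = 16-18 h cell attachment at 37 °C, then 6 h compound exposure | detection = Steady-Glo luminescence read | controls = tunicamycin 10 µg/mL and vehicle-only wells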
Gli-Sufu block: Gli-Sufu pathway antagonists, primary screen, luciferase luminescence, Sufu-KO-LIGHT cells, uHTS. inhibition, % at 5 µM. hit rate 0.74% among 340,000. AID 588413, 2011. Sufu-KO-LIGHT fibroblasts, Gli luciferase reporter luminescence;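 active = inhibition above about 55%, limit read from the data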
697 NFkB inh: inhibitors of PMA/ionomycin-induced NF-kB reporter, 697 cells, primary screen, B-cell NF-kB inhibitor project, cell-based, luminescence, uHTS; inhibition, % at 4 µM; 697 B-cell NF-kB luciferase reporter, 16 h; hit rate 0.33% among 330,000; in the data active = inhibition above about 35%
UPR CHOP act: activators of apoptotic CHOP UPR arm, primary screen, cell-based, CHO-CHOP luciferase reporter, luminescence, uHTS; UPR activation; percent of tunicamycin response over DMSO baseline; activation, % at 10 µM; hit rate 0.34% among 330,000;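 active = at 10 µM dose, activation of 40% or more, normalized to positive control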
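Assay system: CHO-CHOP cells, stable luciferase reporter of PERK-eIF2a-CHOP signalling / Buffer or medium: F12 plus 10% serum / Compound dosing: one dose, 10 µM in 0.5% DMSO / Times: 6 h compound treatment, 37 °C / Technique: luciferase luminescence / Read-out: % reporter activation, DMSO baseline versus tunicamycin full activation / Benchmarks: tunicamycin and DMSO controls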
Jurkat NFkB conf: PMA/ionomycin-induced NF-kB reporter inhibitors, Jurkat retest, confirmation, T-cell NF-kB inhibitor project, cell-based, luminescence, single concentration; shares compounds with Jurkat NFkB inh; hit rate 27% among 2,700; Jurkat NF-kB luciferase, 16 h; inhibition, % at 4 µM;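 active = inhibition reaching about 45% at 4 µM in either replicate, limit read from the data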
Numbers stand for hits.

CCCCN(C(=O)c1cc2c(s1)CCCCC2)c1c(N)n(CC(C)C)c(=O)[nH]c1=O was read as Jurkat NFkB inh inactive, XBP1 UPR activ inactive, Gli-Sufu block inactive, 697 NFkB inh inactive and UPR CHOP act inactive.
COc1cccc(CN(C)C(=O)c2cc(COc3ccc(-n4cncn4)cc3)on2)c1 was read as Jurkat NFkB inh inactive, XBP1 UPR activ inactive, Gli-Sufu block inactive, 697 NFkB inh inactive and UPR CHOP act inactive.
CCCCCCOC(=O)c1ccc(N)cc1 was read as CHOP inh inactive, Jurkat NFkB inh inactive, XBP1 UPR activ inactive, Gli-Sufu block inactive, 697 NFkB inh inactive and UPR CHOP act inactive.
CC1CCN(S(=O)(=O)c2ccc(NC(=O)C3CSC4(C)CCC(=O)N34)cc2)CC1 (configuration not stated) was read as Jurkat NFkB inh inactive, XBP1 UPR activ inactive, Gli-Sufu block inactive, 697 NFkB inh inactive and UPR CHOP act inactive.
Screening COc1cc(Cl)c(C)cc1NC(=O)COC(=O)CCc1nc2ccccc2c(=O)[nH]1 returned Jurkat NFkB inh inactive, XBP1 UPR activ inactive, Gli-Sufu block inactive, 697 NFkB inh inactive and UPR CHOP act inactive.
COc1ccccc1N1CCN(C(=O)c2ccc(-c3ccc(Cl)cc3)o2)CC1 was read as Jurkat NFkB inh 62.9, XBP1 UPR activ inactive, Gli-Sufu block inactive, 697 NFkB inh inactive, UPR CHOP act inactive and Jurkat NFkB conf 52.7.
Screening Cc1ccc2c(c1)N(C)/C(=C/c1cccc[n+]1C)S2 returned Jurkat NFkB inh 75, XBP1 UPR activ inactive, Gli-Sufu block 82, 697 NFkB inh inactive, UPR CHOP act inactive and Jurkat NFkB conf inactive.
COc1ccc(/C=C2\SC(=S)N(CCCC(=O)Nc3cccc(C(=O)O)c3)C2=O)cc1OC was read as Jurkat NFkB inh inactive, XBP1 UPR activ inactive, Gli-Sufu block inactive, 697 NFkB inh inactive and UPR CHOP act inactive.
`CCN(c1ccc(NC(=O)c2cccc(S(=O)(=O)N3CCN(C)CC3)c2)cc1)C(C)C` gave Jurkat NFkB inh inactive, XBP1 UPR activ inactive, Gli-Sufu block inactive, 697 NFkB inh inactive and UPR CHOP act inactive.
Screening COc1cc(NC(=O)c2cc(-c3ccc4c(c3)OCO4)on2)cc(OC)c1OC returned Jurkat NFkB inh 66, XBP1 UPR activ inactive, Gli-Sufu block inactive, 697 NFkB inh inactive, UPR CHOP act inactive and Jurkat NFkB conf inactive.
COc1cc(/C=C/[N+](=O)[O-])ccc1OCc1cccc(C(=O)O)c1 was read as CHOP inh 77, Jurkat NFkB inh 69, XBP1 UPR activ inactive, Gli-Sufu block inactive, 697 NFkB inh inactive, UPR CHOP act inactive and Jurkat NFkB conf inactive.
Screening N#CC1=C(N)Oc2c(ccc3cccnc23)C1c1ccccc1 (configuration not stated) returned CHOP inh inactive, Jurkat NFkB inh 65.6, XBP1 UPR activ inactive, Gli-Sufu block inactive, 697 NFkB inh inactive, UPR CHOP act inactive and Jurkat NFkB conf inactive.
`CCOC(=O)c1c(NC(=S)Nc2ccc(C)cc2)sc2c1CCC2` gave CHOP inh inactive, Jurkat NFkB inh inactive, XBP1 UPR activ inactive, Gli-Sufu block inactive, 697 NFkB inh inactive and UPR CHOP act inactive.
Cc1ccc(NCCC(=O)c2cccs2)cc1C was read as CHOP inh inactive, Jurkat NFkB inh inactive, XBP1 UPR activ inactive, Gli-Sufu block inactive, 697 NFkB inh inactive, UPR CHOP act inactive and Jurkat NFkB conf inactive.
Cc1oc2c(CN3CCCCC3)c(O)ccc2c(=O)c1-c1ccc(Cl)cc1 was read as Jurkat NFkB inh inactive, XBP1 UPR activ inactive, Gli-Sufu block inactive, 697 NFkB inh inactive and UPR CHOP act inactive.
For COc1ccccc1C(=O)Nc1ccc2c(c1)nc(CCNC(=O)c1ccccc1)n2C the results were CHOP inh inactive, Jurkat NFkB inh 54, XBP1 UPR activ inactive, Gli-Sufu block inactive, 697 NFkB inh inactive, UPR CHOP act inactive and Jurkat NFkB conf inactive.
For C[C@H](CO)N1C[C@H](C)[C@@H](CN(C)S(=O)(=O)c2ccc(F)cc2)Oc2ccc(NC(=O)C3CC3)cc2C1=O the results were Jurkat NFkB inh inactive, XBP1 UPR activ inactive, Gli-Sufu block inactive, 697 NFkB inh inactive and UPR CHOP act inactive.
Screening Cn1cccc1/C=N/NC(=O)c1cc(-c2cccs2)nc2ccccc12 returned CHOP inh inactive, Jurkat NFkB inh 53.1, XBP1 UPR activ inactive, Gli-Sufu block inactive, 697 NFkB inh inactive, UPR CHOP act inactive and Jurkat NFkB conf inactive.
Screening O=C(CNC(=O)c1nc[nH]c1C(=O)N1CCN(c2ccccc2)CC1)OCc1ccccc1 returned Jurkat NFkB inh inactive, XBP1 UPR activ inactive, Gli-Sufu block inactive, 697 NFkB inh inactive and UPR CHOP act inactive.
For Nc1c(C(=O)Nc2cccc(C(=O)O)c2)sc2nc3c(cc12)CCCC3 the results were Jurkat NFkB inh 70, XBP1 UPR activ inactive, Gli-Sufu block inactive, 697 NFkB inh inactive, UPR CHOP act inactive and Jurkat NFkB conf inactive.
Screening COc1ccc2[nH]c(=O)c(CN(Cc3cccs3)Cc3nnnn3C(C)(C)C)cc2c1 returned CHOP inh inactive, Jurkat NFkB inh inactive, XBP1 UPR activ inactive, Gli-Sufu block inactive, 697 NFkB inh inactive and UPR CHOP act inactive.
For O=C(COC(=O)c1cc(S(=O)(=O)N2CCCC2)ccc1O)Nc1ccc(F)cc1F the results were Jurkat NFkB inh 70, XBP1 UPR activ inactive, Gli-Sufu block inactive, 697 NFkB inh inactive, UPR CHOP act inactive and Jurkat NFkB conf inactive.
`CCC(C)(C)c1ccc(OCCCC[n+]2cccc(C)c2C)c(C(C)(C)CC)c1` gave CHOP inh 78.5, Jurkat NFkB inh 94.2, XBP1 UPR activ inactive, Gli-Sufu block 84.9, 697 NFkB inh inactive, UPR CHOP act inactive and Jurkat NFkB conf 74.5.
COc1ccccc1NC(=O)c1oc2ccccc2c1NC(=O)c1cc(OC)c(OC)c(OC)c1 was read as Jurkat NFkB inh 64, XBP1 UPR activ inactive, Gli-Sufu block inactive, 697 NFkB inh inactive, UPR CHOP act inactive and Jurkat NFkB conf inactive.
`COc1ccc(N=C2S/C(=C\c3ccc(Cl)c([N+](=O)[O-])c3)C(=O)N2CCN(C)C)cc1` gave Jurkat NFkB inh 50.8, XBP1 UPR activ inactive, Gli-Sufu block inactive, 697 NFkB inh inactive, UPR CHOP act inactive and Jurkat NFkB conf inactive.

Screening data deposited in PubChem BioAssay by several laboratories.
